FN deposition inh – fibronectin deposition inhibition; AH1F fibroblasts, Alexa488-fibronectin deposition fluorescence, overnight; inhibition, % at 12.6 µM; 350,000 tested, 0.086% active; AID 743247;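 active = mean inhibition across replicates of 30% or more, regardless of how many single replicates reach that level; inconclusive = mean under 30% yet at least half of replicates reach 30%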;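 note: positive control wells lacked labelled fibronectin entirely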
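Assay system: AH1F fibroblasts assembling fluorescent fibronectin matrix; Amount: 10000 AH1F cells per well; Buffer or medium: DMEM, 2% serum; Probe or stimulus: Alexa488-fibronectin, 24 nM final in well; Doses: single compound dose, delivered by pin transfer; Incubation: 1 h adhesion, overnight exposure; Measured by: fluorescence 485/525 nm; Read-out: fibronectin deposition inhibition.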
SIRT5 block – blocks human SIRT5 desuccinylation of peptide | Q9NXA8 | AID 652115 | 330,000 tested, 1.1% active | Purified SirT5, succinyl-peptide AMC, trypsin-coupled fluorescence | inhibition, % at 15 µM; in the data active = inhibition above about 15%; inconclusive = no clear call, values can overlap the other calls
Target sequence (Q9NXA8 whole entry, looked up): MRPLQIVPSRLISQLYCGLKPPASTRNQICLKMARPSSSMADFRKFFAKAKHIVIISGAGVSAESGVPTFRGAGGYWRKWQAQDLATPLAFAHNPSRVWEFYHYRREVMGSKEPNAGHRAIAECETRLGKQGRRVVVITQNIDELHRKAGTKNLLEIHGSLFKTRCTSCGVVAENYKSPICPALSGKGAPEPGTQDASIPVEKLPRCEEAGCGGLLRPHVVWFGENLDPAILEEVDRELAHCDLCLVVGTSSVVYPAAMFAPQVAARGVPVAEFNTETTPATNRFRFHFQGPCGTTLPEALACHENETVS
C2C12 statin – suppressors of simvastatin-induced myotoxicity in C2C12 myotubes; ATP luminescence, 48 h; scaled: DMSO 0, geranylgeraniol control 100; rescue of ATP level, % at 7.49 µM; 330,000 tested, 0.78% active; AID 602340;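 active = mean ATP rescue above about 67%, or every replicate alone reaching that limit, limit read from the data, passing the limit was not always enough; inconclusive = no clear call, values can overlap the other calls; inactive = mean under the limit and some replicate under it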;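 note: myotubes were challenged with 10 µM simvastatin during compound exposure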
FGF22 binding – shifts melting point of recombinant human FGF22; 340,000 tested, 1.5% active; recombinant FGF22 thermal shift, SYPRO orange fluorescence; percent of sucrose octasulfate shift, DMSO zero; activity (Tm shift, normalised), % at 9.99 µM; AID 651658; Q9HCT0;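 active = mean Tm shift, scaled 0 neutral to 100 positive control, at about 1.3% or above, every replicate too, limit read from the data; inconclusive = no clear call, values can overlap the other calls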
Target sequence (Q9HCT0 whole entry, looked up): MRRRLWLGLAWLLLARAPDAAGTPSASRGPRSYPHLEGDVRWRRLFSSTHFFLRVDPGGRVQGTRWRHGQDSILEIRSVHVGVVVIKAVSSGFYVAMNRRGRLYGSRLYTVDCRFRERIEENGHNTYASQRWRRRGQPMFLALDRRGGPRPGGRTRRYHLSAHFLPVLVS
rRNA inh HTS – inhibitors of bacterial rRNA selective over humanized ribosomes | GFP signal change (wild-type ribosome), % (no concentration beside the values) | AID 720706 | E. coli WT GFP vs humanized-ribosome RFP mutants, fluorescence, 24 h; stronger effect = lower value; DMSO median 0, no signal -100 | 350,000 tested, 1.6% active;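 active = significant combined selectivity score with lowered wild-type GFP, culture density cut under 30%, mutant RFP and density less affected; inactive = any of these conditions unmet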
E-sel inducer – E-selectin induction on HUVECs; P16581; HUVEC E-selectin immunofluorescence imaging; normalized: neutral wells 0, TNF-alpha wells 100; activation, % at 7.58 µM; 260,000 tested, 0.37% active;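 active = mean E-selectin-positive cell signal at least 10% of the positive control, reached in at least 60% of replicates, without over 20% cell loss; inconclusive = no rule given, readout overlaps actives, possibly toxicity-flagged; inactive = the rest, including those meeting only one limit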
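Test system: HUVEC; input: 3,000 HUVEC/well; measured by: immunofluorescence imaging; read-out: % PE-positive cells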
The depositor's hits bear a star; ? = inconclusive; nt = not tested or not shown; ! = a repeat was not active. Most compounds without a hit are left out; they make up all but 4% or so of the library.

SMILES	FN deposition inh	SIRT5 block	C2C12 statin	FGF22 binding	rRNA inh HTS	E-sel inducer
O=CN/N=C/c1c(O)ccc2ccccc12	8.7	-1.1	0.9	0.5	-20.0*	9.8
COC(=O)COc1ccc(S(=O)(=O)Nc2ccccc2SC)cc1	-0.9	nt	127.3*	nt	nt	-1.1
CCN1[C@@H]2c3ccc(-c4cccc(F)c4)c(=O)n3C[C@@H]2[C@@H](CO)[C@@H]1C(=O)N[C@H](C)c1ccccc1	nt	26.6*	12.0	nt	-5.2	-0.3
CCCN1[C@@H]2Cn3c(ccc(-c4ccncc4)c3=O)[C@H]1[C@@H](C(=O)NCC1CC1)[C@@H]2CO	nt	-0.3	3.0	-0.4	-1.4	0.2
COc1ccc(/C=N/NC(=O)CCSc2nc3ccccc3s2)cc1	-3.0	-1.6	nt	0.0	-25.6*	nt
Cc1ccc(C(=O)CSc2nc(C(C)C)nc3ccccc23)cc1	10.1	-1.4	2.3	0.1	6.1	nt
COCC(=O)N[C@@H]1C=C[C@@H](CC(=O)NCc2ccccc2OC)O[C@@H]1CO	5.0	-0.6	-0.1	0.1	1.1	-0.3
CCCN(CCC)CCN1CCN(C(=O)[C@H](CCc2ccccc2)NC(=O)[C@H]2O[C@@H](n3cnc4c(N)ncnc43)[C@H](O)[C@@H]2O)CC1	0.6	29.4*	nt	-0.2	8.6	-0.1
C[C@@H]1CN([C@H](C)CO)C(=O)c2cccc(NC(=O)Nc3ccccc3)c2O[C@H]1CN(C)Cc1ccc(C(F)(F)F)cc1	nt	-0.7	38.8	0.3	-7.1	-0.1
O=C(C[n+]1cccc(CNC(=O)c2ccc(OC(F)F)cc2)c1)Nc1ccc(F)cc1	5.0	-8.9	nt	0.1	-18.6*	-2.4
Cc1nnc(Sc2nc3c(c(=O)n(C)c(=O)n3C)n2Cc2ccccc2Cl)s1	-3.7	nt	118.0*	nt	nt	nt
CC(=O)Nc1ccc(-c2csc(Nc3cc(C)ccn3)n2)cc1	-0.5	-1.0	12.2	0.3	-47.8*	-0.1
CC(=O)c1c(C)[nH]c(C(=O)N2CCN(c3ncccn3)CC2)c1C	5.4	15.7*	6.1	-0.1	-1.5	0.1
CCS(=O)(=O)c1ncc(Cl)c(C(=O)Nc2ccc(S(=O)(=O)N(C)c3ccccc3)cc2)n1	67.3*	-2.1	-657.2	-0.1	-36.3*	0.4
COc1ccc(S(=O)(=O)N(C)C[C@H]2OCCCC[C@H](C)Oc3ccc(NS(=O)(=O)c4ccc(Cl)cc4)cc3C(=O)N([C@@H](C)CO)C[C@@H]2C)cc1	-12.2	nt	nt	nt	2.4	0.1
C[C@@H]1CCCCO[C@@H](CN(C)C(=O)Cc2ccccc2)[C@@H](C)CN([C@@H](C)CO)C(=O)c2cc(NC(=O)CCCN(C)C)ccc2O1	nt	-2.1	nt	0.2	4.7	-0.1
C[C@@H]1CN([C@H](C)CO)C(=O)c2cc(NC(=O)c3ccccc3)ccc2O[C@@H](C)CCCCO[C@H]1CN(C)S(=O)(=O)c1ccc(Cl)cc1	nt	-2.2	nt	-0.5	5.2	0.9
CCC(=O)N1CC[C@@H]2[C@@H](CO)Nc3ccc(-c4ccccc4)cc3[C@@H]21	-15.2	nt	21.0	nt	1.2	0.0
Cc1ccc(NS(=O)(=O)c2ccc(OCC(=O)NCc3cccnc3)cc2)cc1	2.2	-5.8	nt	0.1	-1.9	nt
COC(=O)c1ccc(COc2ccc(Cl)cc2)o1	-2.5	0.8	-0.9	-0.1	-7.2	nt
CN(c1ccccc1C(=O)N1CCCC1)S(C)(=O)=O	nt	nt	99.7*	nt	nt	nt
CC(=O)N1Cc2cc(C(=O)NCc3cc(F)cc(F)c3)nc(-c3cccc(C4=CCCC4)c3)c2[C@H]1CCO	nt	15.0*	nt	-0.6	nt	nt
O=C(CN1C(=O)CCC1=O)Nc1nc(-c2ccc3ccccc3c2)cs1	-0.4	-4.4	nt	43.5*	-13.4	nt
COc1ccccc1NS(=O)(=O)c1ccc2c(c1)OCCO2	-1.5	-2.3	nt	0.0	2.3	-0.1
COc1cc2[nH]c(=O)n(CCCCCC(=O)N3CCN(c4ccccn4)CC3)c(=O)c2cc1OC	-1.2	24.2*	1.2	nt	-0.2	nt
SMILES	FN deposition inh	SIRT5 block	C2C12 statin	FGF22 binding	rRNA inh HTS	E-sel inducer
CC=Cc1ccc2n(c1=O)C[C@@H]1[C@@H](CO)[C@H](C(=O)NCc3ccccc3)[C@H]2N1CC (mixture of isomers)	nt	-1.7	-8.0	0.0	-2.6	-0.2
CCCCN1CC(=O)N2[C@H](c3ccc(OC)cc3)[C@@H]3C(=O)N(CC)C(=O)[C@@H]3[C@]2(Cc2ccccc2)C1=O	6.3	27.1*	-9.7	0.1	3.7	0.0
O=C(NC1CCCC1)c1cc(-c2ccccc2O)on1	-2.0	-0.7	-46.6	0.0	-5.9	46.6*
COC(=O)[C@]1(Cc2ccccc2)N[C@H](CN(C)C(=O)COc2ccccc2)[C@@H]2C(=O)N(C)C(=O)[C@@H]21	-7.3	nt	-1.3	43.0*	-0.2	-0.2
C[C@@H]1CN([C@H](C)CO)C(=O)c2cccc(NC(=O)c3ccc(-c4nccs4)cc3)c2O[C@H]1CN(C)S(=O)(=O)c1cn(C)cn1	4.1	-0.3	nt	-0.1	-6.9	0.1
N/C(=N\OC(=O)Nc1cccc(C(F)(F)F)c1)c1ccno1	-15.7	-2.5	-3.6	0.0	-51.2*	0.1
CC(=O)Oc1c(C(C)C)cc(N(C(C)=O)c2ccccc2)cc1C(C)C	1.5	2.4	nt	0.0	-22.2*	-0.7
CCOc1ccc(-c2csc3nc[nH]c(=O)c23)cc1	-4.2	-3.5	22.3	0.1	-13.3	nt
CC(C)NC(=O)NCC[C@H]1CC[C@@H](NS(=O)(=O)c2ccc(-c3ccccc3)cc2)[C@H](CO)O1	nt	31.0*	6.6	0.0	-1.6	0.2
C[C@@H]1CCCCO[C@@H](CN(C)S(=O)(=O)c2cccs2)[C@H](C)CN([C@@H](C)CO)C(=O)c2cc(NC(=O)C3CCCCC3)ccc2O1	nt	-0.3	nt	0.0	-0.4	-0.1
CN(C)C(=O)c1ccc(-c2ccc([C@@H]3[C@@H](CO)N4CCCCN(C(=O)C5CCCC5)C[C@H]34)cc2)cc1	nt	3.2	nt	-0.4	nt	nt
CCN1CCN(C(=S)c2ccc(OC)cc2)CC1	-0.6	1.0	nt	43.4*	nt	-0.1
Cc1ccccc1-n1c(C)nnc1SCC(=O)N(C)C1CCS(=O)(=O)C1 (centres undefined)	6.5	0.7	nt	-0.7	15.0	nt
O=C(c1cc(-c2ccc(Br)cc2)nc2ccccc12)N1CCC1	-10.0	-1.8	6.2	0.1	-25.0*	0.8
Cc1noc(C)c1NC(=O)Nc1ccc2c(c1)C(=O)N(C)[C@H]1CC[C@@H](CC(=O)N(C)C)O[C@@H]1CO2	-4.0	-5.1	7.8	-0.1	3.4	-0.1
CCCC#Cc1ccc2c(c1)O[C@@H](CN(C)C(=O)c1ccccc1)[C@@H](C)CN([C@@H](C)CO)S2(=O)=O	-6.3	7.1	4.5	-0.2	-3.3	-0.3
CC(C(=O)c1ccccc1)C(O)c1ccccn1 (centres undefined)	-4.7	nt	0.2	43.9*	5.6	0.0

High-throughput results as filed in PubChem BioAssay.
